Activity calls are given as the source filed them. The rule behind the calls is not given here.
Legend:
[1] = Drug uptake in human MCF7 cells at 1 uM after 10 mins by HPLC analysis; type: ADME, cell-based; settings: mcf7, 10 min
Summary of the method: (§1)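 MCF7 cells were given 1 µM compound in medium with 10% FBS for 10 or 30 min. Cells and medium were extracted separately with chloroform/methanol (3:1, v/v) and analysed by HPLC. Mean ± SEM, n = 3.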

[2] = tested on: MCF7; assay: Induction of cell cycle arrest in human MCF7 cells assessed as accumulation at G0/G1 phase at 1 uM after 24 hrs by propidium iodide-staining based flow cytometry (reference value: 56.03%); type: functional
[3] = tested on: MCF7; assay: Induction of cell cycle arrest in human MCF7 cells assessed as accumulation at G2/M phase at 1 uM after 24 hrs by propidium iodide-staining based flow cytometry (reference value: 12.41%); type: functional
[4] = tested on: MCF7; assay: Induction of cell cycle arrest in human MCF7 cells assessed as accumulation at S phase at 1 uM after 24 hrs by propidium iodide-staining based flow cytometry (reference value: 31.55%); type: functional
[5] = tested on: MCF7; assay: Induction of apoptosis in human MCF7 cells assessed as viable cells at 1 uM after 24 hrs by Annexin V-FITC/propidium iodide-staining based flow cytometry (reference value: 98.2%); type: functional; settings: MCF7, 24 h, read-out: Activity
[6] = tested on: MCF7; assay: Induction of apoptosis in human MCF7 cells assessed as early apoptotic cells at 1 uM after 24 hrs by Annexin V-FITC/propidium iodide-staining based flow cytometry (reference value: 1.74%); type: functional
[7] = tested on: MCF7; assay: Induction of apoptosis in human MCF7 cells assessed as late apoptotic cells at 1 uM after 24 hrs by Annexin V-FITC/propidium iodide-staining based flow cytometry (reference value: 0.062%); type: functional
[8] = tested on: MCF7; assay: Induction of apoptosis in human MCF7 cells assessed as necrotic cells at 1 uM after 24 hrs by Annexin V-FITC/propidium iodide-staining based flow cytometry (reference value: 0.031%); type: functional
[9] = Drug uptake in human MCF7 cells at 1 uM after 30 mins by HPLC analysis; type: ADME, cell-based; settings: mcf7, 0.5 h; summary of the method: as §1
[10] = Drug metabolism in human MCF7 cells at 1 uM after 24 hrs by HPLC analysis; type: ADME, cell-based; settings: read-out: Drug metabolism
Summary of the method: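 MCF7 cells were incubated 24 h with 1 µM compound, alongside a medium-only incubation without cells. Mixtures were extracted with chloroform/methanol (3:1, v/v) and quantified by HPLC. Mean ± SEM, n = 3.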

[11] = tested on: Mus musculus; assay: Hypercalcemic effect in ICR mouse assessed as serum calcium levels at 5 ug/kg, ip administered for 7 days measured on day 8 post-dose by MTB-based assay (reference value: 7.05 mg/dl); type: ADME, organism-based; settings: in vivo, 0.005 mg/kg, 168 h
Summary of the method: (§2)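 Mice were dosed i.p. over a 7-day period and serum calcium was then measured. Each dose level was compared with a vehicle-treated control group (saline cited as the comparator). Data are mean ± SEM, n = 6 per group. Significance versus vehicle was reported at p < 0.05, 0.01 and 0.001.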

[12] = tested on: Mus musculus; assay: Hypercalcemic effect in ICR mouse at 0.5 ug/kg, ip administered for 7 days measured on day 8 post-dose by MTB-based assay relative to control; type: ADME, organism-based; settings: in vivo, 0.0005 mg/kg, 168 h; summary of the method: as §2
[13] = Half life in iv dosed Sprague-Dawley rat; type: ADME, organism-based; settings: in vivo
[14] = tested on: Mus musculus; assay: Hypercalcemic effect in ICR mouse at 0.5 to 5 mg/kg/day, ip administered for 7 days measured on day 8 post-dose by MTB-based assay relative to control; type: ADME, organism-based; settings: in vivo, 168 h; summary of the method: as §2
[15] = tested on: MCF7; assay: Antiproliferative activity against human MCF7 cells after 48 hrs by MTT assay; type: functional, cell-based; settings: MCF7, 48 h
[16] = tested on: PC-3; assay: Antiproliferative activity against human PC3 cells after 48 hrs by MTT assay; type: functional, cell-based; settings: PC-3, 48 h
[17] = tested on: Caco-2; assay: Antiproliferative activity against human Caco2 cells after 48 hrs by MTT assay; type: functional, cell-based; settings: Caco-2, 48 h
[18] = tested on: HepG2; assay: Antiproliferative activity against human HepG2 cells after 48 hrs by MTT assay; type: functional, cell-based; settings: HepG2, 48 h
[19] = tested on: L02; assay: Antiproliferative activity against human L02 cells after 48 hrs by MTT assay; type: cell-based; settings: L02, 48 h
[20] = target: T1, Vitamin D3 receptor (Homo sapiens) (UniProt P11473); assay: Transactivation of human GAL4-fused VRD expressed in HEK293 cells co-transfected with human RXRalpha/VDRE after 24 hrs by dual luciferase reporter gene assay; type: cell-based
T1 sequence (whole entry): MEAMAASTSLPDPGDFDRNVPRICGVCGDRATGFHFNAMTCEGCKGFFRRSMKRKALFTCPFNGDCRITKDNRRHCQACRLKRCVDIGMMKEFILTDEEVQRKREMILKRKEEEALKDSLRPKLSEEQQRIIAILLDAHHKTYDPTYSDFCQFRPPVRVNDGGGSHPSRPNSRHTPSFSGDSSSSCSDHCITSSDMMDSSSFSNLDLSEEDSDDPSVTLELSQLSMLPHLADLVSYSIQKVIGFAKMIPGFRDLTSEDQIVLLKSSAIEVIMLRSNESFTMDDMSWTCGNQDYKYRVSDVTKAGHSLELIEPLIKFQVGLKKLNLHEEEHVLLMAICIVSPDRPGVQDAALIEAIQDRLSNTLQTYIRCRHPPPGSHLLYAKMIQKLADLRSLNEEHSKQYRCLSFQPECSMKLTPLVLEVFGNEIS

[21] = target: T2, Vitamin D3 receptor (Homo sapiens, UniProt P11473); assay: Displacement of fluormone VDR red from human full length VDR after 4 hrs by fluorescence polarization assay
T2 sequence (P11473 whole entry): T1 sequence (whole entry)

[22] = tested on: HepG2; assay: Induction of cell cycle arrest in human HepG2 cells at 1 uM after 24 hrs by propidium iodide-staining based flow cytometry; type: functional
[23] = Clearance in Sprague-Dawley rat at 5 mg/kg, iv measured up to 48 hrs post administration by HPLC analysis; type: ADME, organism-based; settings: in vivo
Summary of the method: (§3)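 Male Sprague-Dawley rats (180−220 g), 4 per group, dosed at 5 mg/kg i.v., 20 mg/kg i.p. or 20 mg/kg p.o. Parameters given as mean ± SD (n = 4).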

[24] = AUC in Sprague-Dawley rat at 5 mg/kg, iv measured up to 48 hrs post administration by HPLC analysis; type: ADME, organism-based; set-up: dose 5 mg/kg, time < 48 hr, route intravenous; settings: in vivo; summary of the method: as §3
[25] = Half life in Sprague-Dawley rat at 5 mg/kg, iv by HPLC analysis; type: ADME, organism-based; settings: in vivo; summary of the method: as §3
[26] = MRT in Sprague-Dawley rat at 5 mg/kg, iv by HPLC analysis; type: ADME, organism-based; settings: in vivo; summary of the method: as §3
[27] = AUC in Sprague-Dawley rat at 20 mg/kg, ip measured up to 48 hrs post administration by HPLC analysis; type: ADME, organism-based; set-up: time < 48 hr, dose 20 mg/kg, route intraperitoneal; settings: in vivo; summary of the method: as §3
[28] = Half life in Sprague-Dawley rat at 20 mg/kg, ip by HPLC analysis; type: ADME, organism-based; settings: in vivo; summary of the method: as §3
[29] = MRT in Sprague-Dawley rat at 20 mg/kg, ip by HPLC analysis; type: ADME, organism-based; settings: in vivo; summary of the method: as §3
[30] = Clearance in Sprague-Dawley rat at 20 mg/kg, ip by HPLC analysis; type: ADME, organism-based; settings: in vivo; summary of the method: as §3
[31] = Bioavailability in Sprague-Dawley rat at 20 mg/kg, ip measured up to 48 hrs after administration by HPLC analysis; type: ADME, organism-based; settings: in vivo; summary of the method: as §3
[32] = AUC in Sprague-Dawley rat at 20 mg/kg, po measured up to 48 hrs post administration by HPLC analysis; type: ADME, organism-based; set-up: time < 48 hr, dose 20 mg/kg, route oral; settings: in vivo; summary of the method: as §3
[33] = Half life in Sprague-Dawley rat at 20 mg/kg, po by HPLC analysis; type: ADME, organism-based; settings: in vivo; summary of the method: as §3
[34] = MRT in Sprague-Dawley rat at 20 mg/kg, po by HPLC analysis; type: ADME, organism-based; settings: in vivo; summary of the method: as §3
[35] = Clearance in Sprague-Dawley rat at 20 mg/kg, po by HPLC analysis; type: ADME, organism-based; settings: in vivo; summary of the method: as §3
[36] = Oral bioavailability in Sprague-Dawley rat at 20 mg/kg measured up to 48 hrs after administration by HPLC analysis; type: ADME, organism-based; settings: in vivo; summary of the method: as §3

Row | SMILES | Activity [2] [%] | Activity [3] [%] | Activity [4] [%] | viability at 1 µM [5] [%] | Activity [6] [%] | Activity [7] [%] | Activity [8] [%] | IC50 [15] [nM] | IC50 [16] [nM] | IC50 [17] [nM] | IC50 [18] [nM] | IC50 [19] [nM] | IC50 [21] [nM] | other results
1 | C=C1/C(=C\C=C2/CCC[C@]3(C)[C@@H]([C@H](C)CCCC(C)(C)O)CC[C@@H]23)C[C@@H](O)C[C@@H]1O [CALCITRIOL] | 63.49 | 12.61 | 23.9 | 89.8 | 6.59 | 3.44 | 0.15 | – | – | – | – | – | – | Drug uptake [1]: 6.5%; Drug uptake [9]: 10.4%; metabolised at 24 h, 1 µM [10]: 27%; Activity [11]: 11.04 mg/dL; Activity [12]: Non-Toxic; half-life [13]: 4.27 h
2 | CCn1c(C(=O)N(C)CC(=O)O)ccc1C(CC)(CC)c1ccc(OCCC(O)(CC)CC)c(C)c1 | 61.76 | 10.57 | 27.68 | 87.8 | 8.42 | 3.66 | 0.17 | 79 | 2250 | 2740 | 5710 | 2150 | 873 | Activity [14]: Non-Toxic; Activity [20]: Dose-dependent effect; Activity [22]: Active
3 | CCn1c(C(=O)NC(C)CO)ccc1C(CC)(CC)c1ccc(OCC(O)C(C)(C)C)c(C)c1 (stereo not given) | 63.03 | 12.52 | 24.45 | 89.5 | 7.58 | 2.78 | 0.15 | 2800 | 17400 | > 50000 | – | 17400 | 228 | clearance [23]: 6.83 mL/min; AUC at 48 h [24]: 13400 ng·h/mL; half-life [25]: 2.44 h; MRT [26]: 2.82 h; AUC at 48 h [27]: 24800 ng·h/mL; half-life [28]: 3.96 h; MRT [29]: 8.15 h; CL/F [30]: 13.5 mL/min; bioavailability [31]: 46.2%; AUC at 48 h [32]: 13500 ng·h/mL; half-life [33]: 6.89 h; MRT [34]: 10.8 h; CL/F [35]: 25 mL/min; bioavailability [36]: 25.2%
4 | CCC(C)C(NC(=O)c1ccc(C(CC)(CC)c2ccc(OCCC(O)(CC)CC)c(C)c2)n1CC)C(=O)O (stereo not given) | – | – | – | – | – | – | – | 11300 | 13800 | 20000 | 2620 | 9990 | – | –
